Data on three molecules can be found in ChEMBL document CHEMBL1146297, “Synthesis of 2'-paclitaxel methyl 2-glucopyranosyl succinate for specific targeted delivery to cancer cells” (Bioorg Med Chem Lett, 2007).

Values after ≈ are worked out from the molar mass of the structure shown. Where only a bound is given, the exact number is not on record here.

In data set [1] the test system is RPTEC. Briefly: Cytotoxicity against human RPTEC cells. Format: cell-based.
Data set [2] is described as follows: Solubility in water. Format: physicochemical.
For a further data set, the system named is MKN-45. Briefly: Cytotoxicity against human MKN45 cells. The format is functional, cell-based.
Data set [3] can be described thus: Cytotoxicity against human MES-SA cells. The format is functional, cell-based.
For data set [4], the system named is RPTEC. Briefly: Selectivity index, IC50 for MCF7 cells to human RPTEC cells. The format is functional. The gist of the method:
(§1)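 Selectivity index is the IC50 in the cancer line (MCF-7 or NPC-TW01) divided by the IC50 in normal RPTEC cells. Each IC50 is the mean of at least three independent experiments.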

Data set [5] can be described thus: Cytotoxicity against human Hep3B cells. The format is functional, cell-based, Hep 3B2.
Data set [6] relates to RPTEC. Briefly: Selectivity index, IC50 for TW01 cells to human RPTEC cells. The format is functional. The gist of the method:
as §1

Data set [7] is described as follows: Cytotoxicity against human TW01 cells. Format: functional, cell-based.
A short description of data set [8]: Stability in human serum for 4 hrs. Format: ADME, cell-free. Particulars: read-out: Stability. The gist of the method:
(§2)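 Compound incubated in human serum at 4 µg/mL serum and 37 °C. It was then extracted with dichloromethane, and the remaining intact material was quantified by reverse-phase HPLC on a C18 column. Sampling ran up to 96 h, and stability is expressed as percent remaining.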

The next data set deals with NCI-H226. Briefly: Cytotoxicity against human NCI-H226 cells. Format: functional, cell-based.
Data set [9] in a line: Half life in human serum. The format is ADME, cell-free. The gist of the method:
as §2

For a further data set, the system named is A498. Briefly: Cytotoxicity against human A498 cells. The format is functional, cell-based.
Data set [10] concerns MCF7. Briefly: Cytotoxicity against human MCF7 cells. The format is functional, cell-based. Put shortly:
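Human MCF-7 breast cancer cells were tested in a panel of eight cancer lines plus RPTEC normal renal epithelial cells, with growth inhibition measured across a concentration range. IC50 is the concentration giving 50% inhibition, taken as the mean of at least three independent experiments with SD under 10%.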

The test system of a further data set is HCT-116. Briefly: Cytotoxicity against human HCT116 cells. The format is functional, cell-based.
The subject of data set [11] is MCF7. Briefly: Cytotoxicity against human MCF7 cells at 25 ng/mL. The format is functional.

By IC50 is commonly meant the point on the concentration scale where inhibition reaches its midpoint. High values mean a need for much substance, low ones inhibition by little substance. Usually solubility stands for the concentration that dissolves in the medium under given conditions. Lower therefore signals little dissolved substance. A word on the half-life: it is the time in which the quantity being followed falls by half. Lower therefore signals fast loss. Turning to `CO[C@H]1O[C@H](CO)[C@@H](O)[C@@H](O)[C@H]1OC(=O)CCC(=O)O[C@@H](C(=O)O[C@H]1C[C@@]2(O)[C@@H](OC(=O)c3ccccc3)[C@@H]3[C@]4(OC(C)=O)CO[C@@H]4C[C@H](O)[C@@]3(C)C(=O)[C@H](OC(C)=O)C(=C1C)C2(C)C)[C@@H](NC(=O)c1ccccc1)c1ccccc1`, the IC50 in the data set on RPTEC [1] worked out at 1580 nM; with MKN-45, 14.1 nM; in data set [3], 9.1 nM; in data set [5], 60.3 nM; in data set [7], 7.2 nM; in the data set with NCI-H226, 114 nM. Moreover, the IC50 in the data set on A498 was 258 nM; in the data set with MCF7 [10], 0.7 nM; in the data set with HCT-116 it was 25.6 nM. In addition, the concentration in solution in data set [2] (solubility) was 350 µg/mL (≈ 310 µM). Moreover, the “Ratio IC50” value with RPTEC [4] came to 0.0004; in the data set with RPTEC [6], 0.0046. Also, the remaining at 4 h in [8] amounted to 85%. For the same molecule, in data set [9], the half-life is 66 h.
`CC(=O)O[C@H]1C(=O)[C@@]2(C)[C@H]([C@H](OC(=O)c3ccccc3)[C@]3(O)C[C@H](OC(=O)[C@H](OC(=O)CCC(=O)O)[C@@H](NC(=O)c4ccccc4)c4ccccc4)C(C)=C1C3(C)C)[C@]1(OC(C)=O)CO[C@@H]1C[C@@H]2O` showed an Activity in the data set on MCF7 [11] of 50%.
As for `CC(=O)O[C@H]1C(=O)[C@@]2(C)[C@H]([C@H](OC(=O)c3ccccc3)[C@]3(O)C[C@H](OC(=O)[C@H](O)[C@@H](NC(=O)c4ccccc4)c4ccccc4)C(C)=C1C3(C)C)[C@]1(OC(C)=O)CO[C@@H]1C[C@@H]2O` [PACLITAXEL], the IC50 came to 0.9 nM in the data set on RPTEC [1]; 0.5 nM in the data set on MKN-45; 0.5 nM in data set [3]; 5.4 nM in data set [5]; 0.3 nM in [7]; 6.8 nM in the data set with NCI-H226. The figures for the IC50 in the data set on A498, in the data set on MCF7 [10] and in the data set with HCT-116 were 61 nM, 0.5 nM and 0.6 nM, respectively. This molecule came in with a solubility in data set [2] of less than 4 µg/mL. Further, the “Ratio IC50” value with RPTEC [4] is 0.56; with RPTEC [6], 0.33.
